Measurements taken from ChEMBL document CHEMBL1152534, “Synthesis of oxalamide and triazine derivatives as a novel class of hybrid 4-aminoquinoline with potent antiplasmodial activity” (Bioorg Med Chem, 2009).
Converted amounts (≈) assume the structure as drawn.

Columns and labels:
[1] = test system: Plasmodium falciparum; test: Antimalarial activity against chloroquine-sensitive Plasmodium falciparum 3D7 […] after 72 hrs by twofold serial dilution method; type: functional, organism-based
Procedure, shortened: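 P. falciparum 3D7 erythrocyte culture, 2.5% cell suspension at 0.5% parasitaemia. Compounds were twofold serially diluted from 500 ng/mL (seven concentrations) in duplicate wells and incubated 72 h. Lysis buffer with SYBR Green I (Tris pH 7.5, EDTA, saponin, Triton X-100) was added, followed by 1 h at room temperature and a fluorescence read. IC50 from non-linear regression dose–response curves.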

[2] = Selectivity index, ratio of CC50 for african green monkey (Cercopithecus aethiops) Vero cells to IC50 for chloroquine-sensitive Plasmodium falciparum 3D7; type: functional
Procedure, shortened: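 SI is Vero CC50 divided by the antiplasmodial IC50. For CC50, Vero (C-1008) cells at 1 × 10⁴ cells/well were exposed to varying compound concentrations for 72 h with an MTT read-out. CC50 is the concentration killing 50% of cells.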

[3] = test system: Plasmodium yoelii; test: Antiplasmodial activity against Plasmodium yoelii infected in Swiss mice (Mus musculus) erythrocytes assessed as inhibition of beta-hematin formation after 16 hrs by fluorescence assay; type: functional, organism-based; details: in the assay text read “absorbance measurement at 400 nm” for “fluorescence assay”
Procedure, shortened: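 Plasma came from P. yoelii-infected mouse blood at about 50% parasitemia, collected in citrate and centrifuged. The mix held 100 mM sodium acetate pH 5.1, 50 µL plasma and 100 µM hemin substrate in 1.0 mL, run in triplicate at 37 °C for 16 h with shaking. The pellet was dissolved in Tris-HCl pH 7.4 with 2.5% SDS. Absorbance at 400 nm; IC50 by non-linear regression.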

[4] = test system: Plasmodium yoelii; test: Antimalarial activity against chloroquine-resistant Plasmodium yoelii N67 infected in Swiss mice (Mus musculus) assessed as inhibition of parasitaemia at 50 mg/kg, intraperitoneally administered daily for 4 days measured on day 4 post-infection; type: functional; details: for inhibition in vivo at 50 mg/kg: N67, ip, 96 h, route intraperitoneal
Procedure, shortened: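 Swiss mice were inoculated with 1 × 10⁶ P. yoelii N-67 parasitized RBC on day 0. Groups of five received compound as an aqueous suspension with a few drops of Tween 80, at 50 mg/kg/day intraperitoneally once daily from day 0 to 3. Parasitaemia was read from thin smears on day 4, with group-mean percent suppression against untreated controls.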

[5] = test system: Plasmodium yoelii; test: Antimalarial activity against chloroquine-resistant Plasmodium yoelii N67 infected in Swiss mice (Mus musculus) assessed as inhibition of parasitaemia at 10 mg/kg, perorally administered for 4 days measured on day 4 post-infection; type: functional; details: N67, 96 h, route oral
Procedure, shortened: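 Swiss mice were inoculated with 1 × 10⁶ P. yoelii N-67 parasitized RBC on day 0. Groups of five were dosed with chloroquine orally at 10 mg/kg once daily from day 0 to 3. Parasitaemia was read from thin blood smears on day 4, and percent suppression was calculated from the group mean against untreated controls.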

[6] = Plasmodium falciparum, 3D7, Vero, 72 h, read-out: IC50

Row | Compound | IC50 ([1]; vero) | IC50 [1, 6] [µg/mL] | IC50 ([3]; Plasmodium yoelii, 16 h) [µg/mL] | Ratio CC50/IC50 [2] | also measured
1 | Cn1cc(C(=O)C(=O)N2CCN(c3ccnc4cc(Cl)ccc34)CC2)c2ccccc21 | Not Active |  |  |  | 
2 | Cc1ccc(S(=O)(=O)n2cc(C(=O)C(=O)N3CCN(c4ccnc5cc(Cl)ccc45)CC3)c3ccccc32)cc1 | Not Active |  |  |  | 
3 | CCN(CC)CCNc1nc(NCCNc2ccnc3cc(Cl)ccc23)nc(N2CCOCC2)n1 |  | 0.0297 (≈ 0.0595 µM) | 9.42 (≈ 18.8 µM) | 1663.75 | 
4 | O=C(NCCCN1CCOCC1)C(=O)NCCNc1ccnc2cc(Cl)ccc12 |  | 0.0313 (≈ 0.0746 µM) | 7.18 (≈ 17.1 µM) | 1567.05 | inhibition in vivo at 50 mg/kg [4]: 43.6%
5 | CN1CCN(c2nc(NCCNc3ccnc4cc(Cl)ccc34)nc(N3CCCCC3)n2)CC1 |  | 0.00788 (≈ 0.0163 µM) | 9.1 (≈ 18.9 µM) | 958.12 | Activity [4]: Toxic
6 | CCN(CC)CCNc1nc(NCCNc2ccnc3cc(Cl)ccc23)nc(N2CCCCC2)n1 |  | 0.0147 (≈ 0.0295 µM) | 10.2 (≈ 20.4 µM) | 223.13 | 
7 | CN1CCN(c2nc(NCCCNc3ccnc4cc(Cl)ccc34)nc(N3CCOCC3)n2)CC1 |  | 0.0401 (≈ 0.0805 µM) | 8.55 (≈ 17.2 µM) | 704.25 | 
8 | CN1CCN(c2nc(NCCNc3ccnc4cc(Cl)ccc34)nc(N3CCOCC3)n2)CC1 |  | 0.01 (≈ 0.0207 µM) | 6.19 (≈ 12.8 µM) | 4692.08 | Activity [4]: Toxic
9 | CN(C)CCNc1nc(NCCCNc2ccnc3cc(Cl)ccc23)nc(N2CCOCC2)n1 |  | 0.164 (≈ 0.337 µM) | 7.94 (≈ 16.3 µM) | 219.77 | 
10 | CN(C)CCNc1nc(NCCNc2ccnc3cc(Cl)ccc23)nc(N2CCOCC2)n1 |  | 0.0394 (≈ 0.0835 µM) | 8.1 (≈ 17.2 µM) | 1291.71 | 
11 | O=C(NCCCNc1ccnc2cc(Cl)ccc12)C(=O)NCCCN1CCOCC1 |  | 0.0254 (≈ 0.0586 µM) | 8.74 (≈ 20.1 µM) | 1625.52 | inhibition in vivo at 50 mg/kg [4]: 21.4%
12 | CN(C)CCNC(=O)C(=O)NCCCNc1ccnc2cc(Cl)ccc12 |  | 0.0264 (≈ 0.0699 µM) | 7.98 (≈ 21.1 µM) | 2527.65 | inhibition in vivo at 50 mg/kg [4]: 70.5%
13 | Clc1ccc2c(NCCCNc3nc(NCCCN4CCOCC4)nc(N4CCCCC4)n3)ccnc2c1 |  | 0.00523 (≈ 0.00968 µM) | 7.54 (≈ 14 µM) | 860.41 | Activity [4]: Toxic
14 | CN1CCN(c2nc(NCCCNc3ccnc4cc(Cl)ccc34)nc(N3CCCCC3)n2)CC1 |  | 0.00913 (≈ 0.0184 µM) | 7.45 (≈ 15 µM) | 530.2 | 
15 | CN(C)CCNc1nc(NCCNc2ccnc3cc(Cl)ccc23)nc(N2CCCCC2)n1 |  | 0.0159 (≈ 0.0338 µM) | 13.3 (≈ 28.4 µM) | 1062.3 | 
16 | CCN(CC)CCCC(C)Nc1ccnc2cc(Cl)ccc12 (configuration not stated) [CHLOROQUINE] |  |  | 4.87 (≈ 15.2 µM) |  | inhibition in vivo at 10 mg/kg [5]: 99%
17 | Clc1ccc2c(NCCNc3nc(NCCCN4CCOCC4)nc(N4CCOCC4)n3)ccnc2c1 |  | 0.0222 (≈ 0.042 µM) | 8.58 (≈ 16.2 µM) | 2405.86 | 
18 | CCN(CC)CCNc1nc(NCCCNc2ccnc3cc(Cl)ccc23)nc(N2CCOCC2)n1 |  | 0.0403 (≈ 0.0783 µM) | 10.6 (≈ 20.7 µM) | 1068.32 | 
19 | CCN(CC)CCNc1nc(NCCCNc2ccnc3cc(Cl)ccc23)nc(N2CCCCC2)n1 |  | 0.00897 (≈ 0.0175 µM) | 7.45 (≈ 14.5 µM) | 1011.15 | 
20 | O=C(C(=O)N1CCN(c2ccnc3cc(Cl)ccc23)CC1)c1c[nH]c2ccccc12 | Not Active |  |  |  | 
21 | Clc1ccc2c(NCCNc3nc(NCCCN4CCOCC4)nc(N4CCCCC4)n3)ccnc2c1 |  | 0.0656 (≈ 0.125 µM) | 7.79 (≈ 14.8 µM) | 65.21 | 
22 | Clc1ccc2c(NCCCNc3nc(NCCCN4CCOCC4)nc(N4CCOCC4)n3)ccnc2c1 |  | 0.0521 (≈ 0.096 µM) | 8.6 (≈ 15.9 µM) | 706.15 | 
23 | CN(C)CCNc1nc(NCCCNc2ccnc3cc(Cl)ccc23)nc(N2CCCCC2)n1 |  | 0.0156 (≈ 0.0323 µM) | 8.19 (≈ 16.9 µM) | 330.11 | 

Further lines, with some results ahead:

Row | IC50 ([1]; vero) | IC50 [1, 6] [µg/mL] | IC50 ([3]; Plasmodium yoelii, 16 h) [µg/mL] | Compound | Ratio CC50/IC50 [2] | also measured
24 | Not Active |  |  | O=C(C(=O)N1CCN(CCNc2ccnc3cc(Cl)ccc23)CC1)c1c[nH]c2ccccc12 |  | 
25 | Not Active |  |  | CCCCNC(=O)C(=O)N1CCN(CCNc2ccnc3cc(Cl)ccc23)CC1 |  | 
26 |  | 0.0482 (≈ 0.0937 µM) | 17.2 (≈ 33.4 µM) | Clc1ccc2c(NCCNc3nc(NCCN4CCOCC4)nc(N4CCOCC4)n3)ccnc2c1 | 1176.4 | 
27 |  | 0.042 (≈ 0.1 µM) | < 20 | CCN(CC)CCNC(=O)C(=O)N1CCN(c2ccnc3cc(Cl)ccc23)CC1 | 1183.41 | 
28 |  | 0.0503 (≈ 0.128 µM) | 7.01 (≈ 17.9 µM) | CCN(CC)CCNC(=O)C(=O)NCCNc1ccnc2cc(Cl)ccc12 | 605.61 | 
29 | Not Active |  |  | Clc1ccc2c(NCCNc3nc(NCCN4CCOCC4)nc(N4CCCCC4)n3)ccnc2c1 |  | 
30 | Not Active |  |  | Cn1cc(C(=O)C(=O)N2CCN(CCNc3ccnc4cc(Cl)ccc34)CC2)c2ccccc21 |  | 
31 |  | 0.0844 (≈ 0.195 µM) | < 20 | CN(C)CCNC(=O)C(=O)N1CCN(CCNc2ccnc3cc(Cl)ccc23)CC1 | 65 | 
32 |  | 0.233 (≈ 0.643 µM) | 15.7 (≈ 43.2 µM) | CCCCNC(=O)C(=O)NCCCNc1ccnc2cc(Cl)ccc12 | 38.13 | 
33 | Not Active |  |  | O=C(NCCCN1CCOCC1)C(=O)N1CCN(c2ccnc3cc(Cl)ccc23)CC1 |  | 
34 |  | 0.0179 (≈ 0.0338 µM) | 8.72 (≈ 16.5 µM) | Clc1ccc2c(NCCCNc3nc(NCCN4CCOCC4)nc(N4CCOCC4)n3)ccnc2c1 | 1017.32 | 
35 | Not Active |  |  | CN(C)CCNC(=O)C(=O)N1CCN(c2ccnc3cc(Cl)ccc23)CC1 |  | 
36 |  | 0.262 (≈ 0.551 µM) | 14.2 (≈ 29.8 µM) | O=C(NCCN1CCOCC1)C(=O)N1CCN(CCNc2ccnc3cc(Cl)ccc23)CC1 | 183.05 | 
37 |  | 0.0316 (≈ 0.0868 µM) | 11.1 (≈ 30.5 µM) | CN(C)CCNC(=O)C(=O)NCCNc1ccnc2cc(Cl)ccc12 | 383.03 | 
38 | Not Active |  |  | CCCCNC(=O)C(=O)N1CCN(c2ccnc3cc(Cl)ccc23)CC1 |  | 
39 |  | 0.0908 (≈ 0.224 µM) | 6.87 (≈ 16.9 µM) | O=C(NCCNc1ccnc2cc(Cl)ccc12)C(=O)NCCN1CCOCC1 | 567.43 | 
40 | Not Active |  |  | O=C(NCCN1CCOCC1)C(=O)N1CCN(c2ccnc3cc(Cl)ccc23)CC1 |  | 
41 |  | 0.0156 (≈ 0.0384 µM) | 7.99 (≈ 19.7 µM) | CCN(CC)CCNC(=O)C(=O)NCCCNc1ccnc2cc(Cl)ccc12 | 232.99 | 
42 | Not Active |  |  | Clc1ccc2c(NCCCNc3nc(NCCN4CCOCC4)nc(N4CCCCC4)n3)ccnc2c1 |  | 
43 |  | 0.233 (≈ 0.668 µM) | 6.76 (≈ 19.4 µM) | CCCCNC(=O)C(=O)NCCNc1ccnc2cc(Cl)ccc12 | 18.88 | 
44 | Not Active |  |  | Cc1ccc(S(=O)(=O)n2cc(C(=O)C(=O)N3CCN(CCNc4ccnc5cc(Cl)ccc45)CC3)c3ccccc32)cc1 |  | 
45 | Not Active |  |  | CC(C)(C)NC(=O)C(=O)N1CCN(CCNc2ccnc3cc(Cl)ccc23)CC1 |  | 
46 |  | 0.0408 (≈ 0.0835 µM) |  | O=C(NCCCN1CCOCC1)C(=O)N1CCN(CCNc2ccnc3cc(Cl)ccc23)CC1 | 1221.84 | IC50 [3]: Not Active
47 |  | 0.0798 (≈ 0.173 µM) |  | CCN(CC)CCNC(=O)C(=O)N1CCN(CCNc2ccnc3cc(Cl)ccc23)CC1 | 194 | IC50 [3]: Not Active
48 |  | 0.0822 (≈ 0.196 µM) | 10.7 (≈ 25.4 µM) | O=C(NCCCNc1ccnc2cc(Cl)ccc12)C(=O)NCCN1CCOCC1 | 191.82 | 
49 | Not Active |  |  | CC(C)(C)NC(=O)C(=O)N1CCN(c2ccnc3cc(Cl)ccc23)CC1 |  | 
